Activity calls are given as the source filed them. No cut-off for these calls is given here.

Consider 1 compound from ChEMBL document CHEMBL4342473, “Lead Optimization of Benzoxazolone Carboxamides as Orally Bioavailable and CNS Penetrant Acid Ceramidase Inhibitors” (J Med Chem, 2020).

Data set [1] has as its target T1, Acid ceramidase (Homo sapiens) (UniProt Q13510).
T1 sequence (whole entry): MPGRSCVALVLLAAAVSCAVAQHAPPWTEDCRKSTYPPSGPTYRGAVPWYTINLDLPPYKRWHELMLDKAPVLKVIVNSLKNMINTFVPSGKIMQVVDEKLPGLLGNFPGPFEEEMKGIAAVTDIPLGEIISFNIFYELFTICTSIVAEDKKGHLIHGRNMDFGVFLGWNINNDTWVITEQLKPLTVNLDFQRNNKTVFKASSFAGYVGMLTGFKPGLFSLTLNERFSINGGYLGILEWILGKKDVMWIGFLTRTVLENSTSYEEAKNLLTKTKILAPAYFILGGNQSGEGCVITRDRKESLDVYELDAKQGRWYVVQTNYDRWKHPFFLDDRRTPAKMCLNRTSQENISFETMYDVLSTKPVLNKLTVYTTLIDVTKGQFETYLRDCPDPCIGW
As to the kind of experiment: Inhibition of acid ceramidase in human SH-SY5Y cells assessed as increase in intracellular accumulation of Cer (d18:1/16:0) measured after 3 hrs by LC/MS analysis. Format: cell-based. In outline:
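SH-SY5Y neuroblastoma cells exposed 3 h to 1, 2.5, 5 and 10 μM; AC activity by LC/MS-based assay; ceramide species, sphingosine, SM and HexCer (d18:1/16:0) quantified by LC/MS; means ± S.E.M. of at least six determinations, experiment repeated twice.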

Data set [2] deals with T1, Acid ceramidase (Homo sapiens). As to the kind of experiment: Inhibition of acid ceramidase in human SH-SY5Y cells assessed as increase in intracellular accumulation of Cer (d18:0/16:0) at 10 uM measured up to 6 hrs by LC/MS analysis. Format: cell-based. The essentials: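 Human neuroblastoma SH-SY5Y cells incubated with compound at 10 μM for 30 min, 1 h, 3 h and 6 h; AC activity by LC/MS-based activity assay; Cer (d18:0/16:0), Cer (d18:1/16:0), sphingosine, SM (d18:1/16:0) and HexCer (d18:1/16:0) quantified by LC/MS.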

Data set [3] can be described thus: Toxicity in C57BL/6 mouse assessed as clinical abnormalities at 20 to 120 mg/kg, ip administered for 4 days. Format: organism-based. The following applies: in vivo, 96 h.
Data set [4] concerns Mus musculus. As to the kind of experiment: Neuroprotective activity in ip dosed Twitcher mouse model of Krabbe's disease assessed as reduction in GalSph (d18:1) level in brain administered once daily for 20 days measured 1 hr post-last dose by MS analysis. Format: functional, organism-based. The essentials:
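Twitcher mice dosed i.p. at 30 or 90 mg kg–1 once daily for 20 days from postnatal day 10; sacrificed 1 h after last dose; brain GalSph (d18:1) measured; N = 3 males + 3 females per group.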

Take `CC(C)CNC(=O)n1c(=O)oc2cc(C3CCN(C)CC3)ccc21`: in data set [1], the inhibition entry is “Dose-dependent effect”. The inhibition result in data set [2] is “Active”. Further, the Activity result in data set [3] was “Non-Toxic”; in data set [4] it was “Dose-dependent effect”.
